Measured values from ChEMBL document CHEMBL3739254, “Synthesis of apoptotic chalcone analogues in HepG2 human hepatocellular carcinoma cells” (Bioorg Med Chem Lett, 2015).
Active and inactive are the calls of the source. The rule behind the calls is not given here.

Experiments:
HepG2 [1] = test: Cytotoxicity against human HepG2 cells assessed as cell viability at 5 to 100 uM after 24 hrs by MTT assay relative to control; format: functional, cell-based
Outline: (§1)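 HepG2 cells kept in DMEM with 10% FBS and penicillin/streptomycin at 37 °C under 5% CO2. Cells were exposed for 24 h to chalcone analogues at various concentrations, up to 100 µM, and viability was then read by MTT assay.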

HepG2 [2] = test: Cytotoxicity against human HepG2 cells assessed as cell viability at 5 to 100 uM after 24 hrs by MTT assay; format: functional; outline: as §1
HepG2 [3] = test: Cytotoxicity against human HepG2 cells assessed as cell viability at 50 uM after 24 hrs by MTT assay; format: functional; details: HepG2, 24 h, read-out: GI; outline: as §1
HepG2 [4] = test: Cytotoxicity against human HepG2 cells assessed as cell viability at 100 uM after 24 hrs by MTT assay; format: functional; details: HepG2, 24 h, read-out: GI; outline: as §1
HepG2 [5] = test: Cytotoxicity against human HepG2 cells assessed as cell viability after 24 hrs by MTT assay; format: functional, cell-based; details: HepG2, 24 h; outline: as §1
LLC-PK1 = test: Cytotoxicity against porcine LLC-PK1 cells assessed as cell viability after 24 hrs by MTT assay; format: cell-based; details: Sus scrofa, LLC-PK1, 24 h
HepG2 [6] = test: Induction of apoptosis in human HepG2 cells assessed as early apoptotic cells at 25 uM by annexin V-FITC/propidium iodide staining-based flow cytometric analysis (reference value: 1.9 +/- 0.5%); format: functional
HepG2 [7] = test: Induction of apoptosis in human HepG2 cells assessed as early apoptotic cells at 50 uM by annexin V-FITC/propidium iodide staining-based flow cytometric analysis (reference value: 1.9 +/- 0.5%); format: functional
HepG2 [8] = test: Induction of apoptosis in human HepG2 cells assessed as cell shrinking at 25 to 50 uM by phase contrast microscopic analysis; format: functional, cell-based
HepG2 [9] = test: Induction of apoptosis in human HepG2 cells assessed as progressive condensation at 25 to 50 uM by phase contrast microscopic analysis; format: functional, cell-based
HepG2 [10] = test: Induction of apoptosis in human HepG2 cells assessed as karyorrhexis at 25 to 50 uM by phase contrast microscopic analysis; format: functional, cell-based
HepG2 [11] = test: Induction of apoptosis in human HepG2 cells assessed as cleavage of caspase-8 at 25 to 50 uM after 24 hrs by Western blot analysis; format: functional, cell-based
Outline: (§2)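 HepG2 cells were grown in 60 mm dishes and treated at 25 and 50 µM for 24 h. Whole-cell extracts were made in RIPA buffer with 1× protease inhibitor cocktail and 1 mM PMSF. Lysates (20 µg) were run on SDS–PAGE and transferred to PVDF. Blots were probed with epitope-specific antibodies against GAPDH and the target proteins and detected by ECL.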

HepG2 [12] = test: Induction of apoptosis in human HepG2 cells assessed as cleavage of caspase-3 at 25 to 50 uM after 24 hrs by Western blot analysis; format: functional, cell-based; outline: as §2
HepG2 [13] = test: Induction of apoptosis in human HepG2 cells assessed as cleavage of PARP at 25 to 50 uM after 24 hrs by Western blot analysis; format: functional, cell-based; outline: as §2
HepG2 [14] = test: Induction of apoptosis in human HepG2 cells assessed as cleavage of caspase-9 at 25 to 50 uM after 24 hrs by Western blot analysis; format: functional, cell-based; outline: as §2
HepG2 [15] = test: Induction of apoptosis in human HepG2 cells assessed as increase in Bax/Bcl2 ratio at 25 to 50 uM after 24 hrs by Western blot analysis; format: functional, cell-based; outline: as §2

With O=C(/C=C/c1ccc(-c2ccccc2)cc1)c1ccc(Cl)cc1 the “growth inhibition (GI)” value (HepG2 [1]) was “inactive”.
O=C(/C=C/c1ccc2ccccc2c1)c1ccc(Cl)cc1 was tested, and the “growth inhibition (GI)” value (HepG2 [1]) was “inactive”.
In the case of COc1cc(/C=C/C(=O)c2ccc(Br)cc2)cc(OC)c1Br, the “growth inhibition (GI)” value (HepG2 [2]) is reported as greater than 50%.
For CCn1c2ccccc2c2cc(/C=C/C(=O)c3ccc(OC)c(OC)c3)ccc21, the “growth inhibition (GI)” value (HepG2 [1]) was “inactive”.
In the case of COc1ccc(C(=O)/C=C/c2ccc(-c3ccccc3)cc2)cc1OC, the “growth inhibition (GI)” value (HepG2 [1]) is reported as “inactive”.
With O=C(/C=C/c1ccc2ccccc2c1)c1ccc(Br)cc1 the “growth inhibition (GI)” value (HepG2 [1]) was “inactive”.
CCn1c2ccccc2c2cc(/C=C/C(=O)c3ccc(Cl)cc3)ccc21 was tested, and the “growth inhibition (GI)” value (HepG2 [1]) was “inactive”.
For COc1cccc(C(=O)/C=C/c2cc(OC)c(Br)c(OC)c2)c1, the inhibition of growth at 50 µM (HepG2 [3]) was no more than 91%, the inhibition of growth at 100 µM (HepG2 [4]) was 98% and the “growth inhibition (GI)” value (HepG2 [2]) was greater than 50%. For the same compound, the IC50 (HepG2 [5]) was 26 µM, the IC50 (LLC-PK1) was 83 µM and the Activity (HepG2 [6]) was 8.5%. For the same compound, the Activity (HepG2 [7]) was 31.2%, the Activity (HepG2 [8]) was “Active” and the Activity (HepG2 [9]) was “Active”. The Activity (HepG2 [10]) was “Active”, the Activity (HepG2 [11]) was “Active” and the Activity (HepG2 [12]) was “Active”. The Activity (HepG2 [13]) was “Active”, the Activity (HepG2 [14]) was “inactive” and the Activity (HepG2 [15]) was “Active”.
